# Measured values reported in ChEMBL document CHEMBL1122058, “Agents for the treatment of brain injury. 1. (Aryloxy)alkanoic acids” (J Med Chem, 1982).
# Active and inactive are the calls of the source. The rule behind the calls is not given here.
# Columns and labels:
# [1] = species on record: Felis catus; experiment: In vitro inhibition of tissue swelling of Cerebrocortical slices from cat with addition of Triethylammonium Bicarbonate (TEAB) and at a compound concentration of 1 X 10E-5 M.; type: functional
# How it was run: (§1)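 Cat cerebral cortex slices (~150 mg, 0.5 mm) incubated aerobically 60 min at 37 °C in K+-rich (27 mM) Hepes-buffered saline-glucose with test compound as Na salt. HCO3- (NaHCO3 or TEAB) added from sidearm at 20 min to 10 mM final; HCO3- flasks gassed with 2.5% CO2/97.5% O2. Swelling by reweighing; Na+/K+ by flame photometry, Cl- by amperometric titration. Units: per g initial fresh weight; means ± SE, Student's t test.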
# [2] = species on record: Canis familiaris; experiment: Relative salidiuretic efficacy was scored in dog; weak; type: functional, organism-based; settings: Canis lupus familiaris; Urine
# [3] = Dissociation constant (pKa) (determined in 30% EtOH); type: physicochemical
# [4] = Evaluated for Potassium ion content of Cerebrocortical slices in cat with addition of Sodium Bicarbonate (NaHCO3) and at a compound concentration of 1 X 10E-5 M; type: functional, Felis catus; how it was run: as §1
# [5] = species on record: Felis catus; experiment: In vitro inhibition of tissue swelling of Cerebrocortical slices from cat with addition of Sodium Bicarbonate (NaHCO3) and at a compound concentration of 1 X 10E-5 M; type: functional; how it was run: as §1
# [6] = species on record: Rattus norvegicus; experiment: Relative salidiuretic efficacy was scored in Rat; moderate; type: functional, organism-based; settings: Urine
# [7] = Distribution coefficient (D %) between octanol and buffer of pH 7.4; type: physicochemical; settings: octanol/water
# [8] = Compound at a concentration of 1 X 10E-5 M along with addition of Sodium Bicarbonate (NaHCO3) was tested for percent bicarbonate stimulated swelling of Cerebrocortical slices in cat (in vitro); type: functional, Felis catus; how it was run: as §1
# [9] = species on record: Pan troglodytes; experiment: Relative salidiuretic efficacy was scored in chimpanzee; moderate; type: functional, organism-based; settings: Urine
# [10] = Evaluated for Potassium ion content of Cerebrocortical slices in cat with addition of Triethylammonium Bicarbonate (TEAB) and at a compound concentration of 1 X 10E-5 M.; type: functional, Felis catus; how it was run: as §1
# [11] = species on record: Felis catus; experiment: Evaluated for chloride ion content of Cerebrocortical slices in cat with addition of Sodium Bicarbonate (NaHCO3) and at a compound concentration of 1 X 10E-5 M; type: functional; how it was run: as §1
# [12] = species on record: Felis catus; experiment: In vitro inhibition of HCO3- stimulated swelling in cat cerebrocortical tissue slice; No inhibition occurred; type: functional; settings: read-out: I 50; how it was run: as §1
# [13] = test system: Felis catus; experiment: Mortality of animals recorded as the number of animals dead out of the total animals (16) taken for the study at dose 5 mg/kg; type: functional
# How it was run: (§2)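 Adult conditioned cats (2.5–4 kg) under iv methohexital (13.25 mg/kg, plus 2.75 mg/kg if needed) received machine-induced acceleration/deceleration head injury. Forty min later they were paralysed with gallamine and ventilated with 6% O2/94% N2 for 60 min (arterial pO2 23 ± 1 torr). Drug was given iv 20 min post-injury, before hypoxemia. Mortality was scored as dead/total, chi-square tested.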
# [14] = species on record: Canis familiaris; experiment: Relative salidiuretic efficacy was scored in dog; Marginal; type: functional, organism-based; settings: Canis lupus familiaris; Urine
# [15] = species on record: Pan troglodytes; experiment: Relative salidiuretic efficacy was scored in chimpanzee; Marginal; type: functional, organism-based; settings: Urine
# [16] = species on record: Rattus norvegicus; experiment: Relative salidiuretic efficacy was scored in Rat; Marginal; type: functional, organism-based; settings: Urine
# [17] = species on record: Felis catus; experiment: In vitro inhibition of HCO3- stimulated swelling in cat cerebrocortical tissue slice; type: functional; settings: read-out: I 50; how it was run: as §1
# [18] = species on record: Rattus norvegicus; experiment: Relative salidiuretic efficacy was scored in Rat; inactive; type: functional, organism-based; settings: Urine
# [19] = test system: Felis catus; experiment: Relative salidiuretic efficacy was scored in cat upon intravenous administration of 20 mg/kg of Na salt; inactive; type: functional, organism-based; design: dose 20 mg/kg; settings: Urine
# [20] = test system: Felis catus; experiment: Mortality of animals recorded as the number of animals dead out of the total animals (16) taken for the study at dose 1 mg/kg; type: functional; how it was run: as §2
# [21] = species on record: Felis catus; experiment: (§3) Evaluated for Potassium ion content of Cerebrocortical slices in cat with out additions; type: functional; how it was run: as §1
# [22] = species on record: Felis catus; experiment: Evaluated for Potassium ion content of Cerebrocortical slices in cat with addition of Sodium Bicarbonate (NaHCO3).; type: functional; how it was run: as §1
# [23] = species on record: Felis catus; experiment: In vitro inhibition of tissue swelling of Cerebrocortical slices from cat with addition of Triethylammonium Bicarbonate (TEAB).; type: functional; how it was run: as §1
# [24] = species on record: Canis familiaris; experiment: Relative salidiuretic efficacy was scored in dog; moderate; type: functional, organism-based; settings: Canis lupus familiaris; Urine
# [25] = species on record: Felis catus; experiment: In vitro inhibition of tissue swelling of Cerebrocortical slices from cat with out additions; type: functional; how it was run: as §1
# [26] = species on record: Felis catus; experiment: Evaluated for chloride ion content of Cerebrocortical slices in cat with addition of Sodium Bicarbonate (NaHCO3).; type: functional; how it was run: as §1
# [27] = species on record: Felis catus; experiment: In vitro inhibition of tissue swelling of Cerebrocortical slices from cat with out additions
# [28] = species on record: Felis catus; experiment: In vitro inhibition of tissue swelling of Cerebrocortical slices from cat with addition of Sodium Bicarbonate (NaHCO3).; type: functional; how it was run: as §1
# [29] = species on record: Felis catus; experiment: Evaluated for Sodium ion content of Cerebrocortical slices in cat with out additions
# [30] = species on record: Felis catus; experiment: (§4) Evaluated for chloride ion content of Cerebrocortical slices in cat with out additions; type: functional; how it was run: as §1
# [31] = Compound was tested for bicarbonate stimulated swelling of Cerebrocortical slices from cat with addition of Sodium Bicarbonate (NaHCO3) (in vitro); how it was run: as §1
# [32] = species on record: Felis catus; experiment: Evaluated for Sodium ion content of Cerebrocortical slices in cat with addition of Triethylammonium Bicarbonate (TEAB).; type: functional; how it was run: as §1
# [33] = species on record: Felis catus; experiment: Evaluated for Sodium ion content of Cerebrocortical slices in cat with out additions; type: functional; how it was run: as §1
# [34] = Compound was tested for bicarbonate stimulated swelling of Cerebrocortical slices from cat with addition of Triethylammonium Bicarbonate (TEAB) (in vitro); type: functional; how it was run: as §1
# [35] = species on record: Felis catus; experiment: as §4; type: functional; how it was run: as §1; remark: listed apart in the source
# [36] = species on record: Felis catus; experiment: Evaluated for Sodium ion content of Cerebrocortical slices in cat with addition of Sodium Bicarbonate (NaHCO3).; type: functional; how it was run: as §1
# [37] = species on record: Felis catus; experiment: Evaluated for chloride ion content of Cerebrocortical slices in cat with addition of Triethylammonium Bicarbonate (TEAB).; type: functional; how it was run: as §1
# [38] = species on record: Felis catus; experiment: Evaluated for Potassium ion content of Cerebrocortical slices in cat with addition of Triethylammonium Bicarbonate (TEAB).; type: functional; how it was run: as §1
# [39] = test system: Felis catus; experiment: Mortality of animals recorded as the number of animals dead out of the total animals (42) taken for the study at dose 1 mg/kg; type: functional; how it was run: as §2
# [40] = species on record: Homo sapiens; experiment: Relative salidiuretic efficacy was scored in human; moderate; type: functional, organism-based; settings: Urine
# [41] = species on record: Felis catus; experiment: as §3; type: functional; how it was run: as §1; remark: listed apart in the source
# [42] = species on record: Pan troglodytes; experiment: Relative salidiuretic efficacy was scored in chimpanzee; marked; type: functional, organism-based; settings: Urine
# [43] = species on record: Felis catus; experiment: Evaluated for Potassium ion content of Cerebrocortical slices in cat with addition of Sodium Bicarbonate (NaHCO3) at a compound concentration of 1 X 10E-7 M..; type: functional; how it was run: as §1
# [44] = species on record: Felis catus; experiment: In vitro inhibition of tissue swelling of Cerebrocortical slices from cat with addition of Sodium Bicarbonate (NaHCO3) at a compound concentration of 1 X 10E-7 M; type: functional; how it was run: as §1
# [45] = species on record: Felis catus; experiment: Evaluated for chloride ion content of Cerebrocortical slices in cat with addition of Triethylammonium Bicarbonate (TEAB) at a compound concentration of 1 X 10E-5 M.; type: functional; how it was run: as §1
# [46] = species on record: Felis catus; experiment: Evaluated for Sodium ion content of Cerebrocortical slices in cat with addition of Sodium Bicarbonate (NaHCO3) at a compound concentration of 1 X 10E-5 M..; type: functional; how it was run: as §1
# [47] = Evaluated for Potassium ion content of Cerebrocortical slices in cat with addition of Sodium Bicarbonate (NaHCO3) at a compound concentration of 1 X 10E-5 M; type: functional, Felis catus; how it was run: as §1
# [48] = In vitro inhibition of tissue swelling of Cerebrocortical slices from cat with addition of Triethylammonium Bicarbonate (TEAB) at a compound concentration of 1 X 10E-5 M.; type: functional, Felis catus; how it was run: as §1
# [49] = species on record: Felis catus; experiment: Evaluated for Potassium ion content of Cerebrocortical slices in cat with addition of Triethylammonium Bicarbonate (TEAB) at a compound concentration of 1 X 10E-5 M.; type: functional; how it was run: as §1
# [50] = Evaluated for chloride ion content of Cerebrocortical slices in cat with addition of Sodium Bicarbonate (NaHCO3) at a compound concentration of 1 X 10E-5 M..; type: functional, Felis catus; how it was run: as §1
# [51] = species on record: Rattus norvegicus; experiment: Relative salidiuretic efficacy was scored in Rat; marked; type: functional, organism-based; settings: Urine
# [52] = species on record: Felis catus; experiment: In vitro inhibition of tissue swelling of Cerebrocortical slices from cat with addition of Sodium Bicarbonate (NaHCO3) at a compound concentration of 1 X 10E-5 M..; type: functional; how it was run: as §1
# [53] = Evaluated for Sodium ion content of Cerebrocortical slices in cat with addition of Triethylammonium Bicarbonate (TEAB) at a compound concentration of 1 X 10E-5 M.; type: functional, Felis catus; how it was run: as §1
# [54] = test system: Felis catus; experiment: Mortality of animals recorded as the number of animals dead out of the total animals (18) taken for the study at dose 30 mg/kg given q.i.d.; type: functional; how it was run: as §2
# [55] = test system: Felis catus; experiment: Mortality of animals recorded as the number of animals dead out of the total animals (16) taken for the study at dose 1 mg/kg given q.i.d.; type: functional
structure (smiles),measurement,setting,value
C[C@@]1(C2CCCC2)Cc2cc(OCC(=O)O)c(Cl)c(Cl)c2C1=O,Activity,[1],279 µM/g
same,Relative salidiuretic activity,[2],marked
same,pKa,[3],3.9
same,Activity,[4],96.4 µM/g
same,Tissue swelling,[5],266 µL/g
same,Relative salidiuretic activity,[6],marked
same,Distribution,[7],90%
same,Activity,[8],100
same,Relative salidiuretic activity,[9],marked
same,Activity,[10],93.6 µM/g
same,Activity,[11],104.6 µM/g
same,IC50,[12],> 10 µM
CC1(C2CCCC2)Cc2cc(OCCCC(=O)O)c(Cl)c(Cl)c2C1=O (racemic),Mortality,[13],4
same,pKa,[3],5.7
same,Distribution,[7],99%
same,Relative salidiuretic activity,[14],inactive
same,Relative salidiuretic activity,[15],inactive
same,Relative salidiuretic activity,[16],inactive
same,IC50,[17],0.02 µM
C[C@]1(C2CCCC2)Cc2cc(OCCCC(=O)O)c(Cl)c(Cl)c2C1=O,Relative salidiuretic activity,[18],inactive
same,pKa,[3],5.7
same,Relative salidiuretic activity,[19],inactive
same,Distribution,[7],99%
same,Mortality,[20],5
same,IC50,[17],0.01 µM
CC1(C2CCCC2)Cc2cc(OCC(=O)O)c(Cl)c(Cl)c2C1=O (racemic),Activity,[21],94.4 µM/g
same,Activity,[22],97.1 µM/g
same,pKa,[3],3.9
same,Tissue swelling,[23],293 µL/g
same,Relative salidiuretic activity,[24],marked
same,Tissue swelling,[25],179 µL/g
same,Activity,[26],98.2 µM/g
same,Tissue swelling,[27],170 µL/g
same,Relative salidiuretic activity,[6],marked
same,Tissue swelling,[28],268 µL/g
same,Activity,[29],100.4 µM/g
same,Activity,[30],89.9 µM/g
same,Distribution,[7],90%
same,Activity,[31],100
same,Relative salidiuretic activity,[9],marked
same,Activity,[32],118.8 µM/g
same,Activity,[33],101.6 µM/g
same,Activity,[34],100
same,Activity,[35],90.2 µM/g
same,Activity,[36],116.3 µM/g
same,Activity,[37],104.8 µM/g
same,IC50,[17],0.2 µM
same,Activity,[38],91.4 µM/g
same,Mortality,[39],11
same,Relative salidiuretic activity,[40],marked
same,Activity,[41],93.5 µM/g
C[C@]1(C2CCCC2)Cc2cc(OCC(=O)O)c(Cl)c(Cl)c2C1=O,Relative salidiuretic activity,[42],marked
same,Activity,[43],98.4 µM/g
same,pKa,[3],3.9
same,Relative salidiuretic activity,[24],marked
same,Tissue swelling,[44],232 µL/g
same,Activity,[45],84.1 µM/g
same,Distribution,[7],90%
same,Activity,[46],101.8 µM/g
same,Activity,[47],92.4 µM/g
same,Tissue swelling,[48],156 µM/g
same,Activity,[49],95.9 µM/g
same,Activity,[50],89 µM/g
same,IC50,[17],0.1 µM
same,Relative salidiuretic activity,[51],marked
same,Tissue swelling,[52],157 µL/g
same,Activity,[53],100.9 µM/g
C[C@H]1CC2C(C(O)CC3(C)C2CC[C@]3(O)C(=O)COC(=O)CCC(=O)[O-])C2(C)C=CC(=O)C=C12.[Na+] (stereo partly specified),Mortality,[54],9
CC(=O)Nc1nnc(S(N)(=O)=O)s1 [ACETAZOLAMIDE],Distribution,[7],22%
same,Mortality,[55],8
same,IC50,[17],2000 µM
